# Source: PubChem BioAssay (Sanford-Burnham Center for Chemical Genomics)
# Most compounds without a hit are left out; they make up all but 1.8% or so of the library.
# Lipid droplet – hepatic lipid droplet formation modulation | AID 1656 | inhibition, % at 6.5 µM | AML12 mouse hepatocytes, oleate lipid droplets, BODIPY imaging | 240,000 compounds, 0.4% hits;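 active means lipid droplet intensity inhibited by at least 50%, with more than 500 cells counted; inconclusive means wells with under 300 cells, treated as cytotoxic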
#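 Assay system: AML12 hepatocytes (mouse) / Also added: 100 µM oleic acid challenge / Times: overnight treatment with compound plus oleate / Detection: high-content imaging of BODIPY-stained droplets and DAPI nuclei / Evaluation: % inhibition of lipid droplet signal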
# Jurkat NFkB inh – lowers PMA/ionomycin-induced NF-kB signal in Jurkat cells. PMA/ionomycin-induced NF-kB luciferase reporter, luminescence. 330,000 compounds, 0.53% hits. inhibition, % at 4 µM; in the data active means inhibition above about 50%
# H9c2 TAG inh – triacylglycerol accumulation inhibition | inhibition, % at 12.5 µM | AID 651582 | H9c2 cells, Nile Red lipid (TAG) fluorescence; cells loaded with 200 µM oleic acid | 230,000 compounds, 0.66% hits;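 active means pattern-corrected inhibition of lipid staining of at least 50% with the nuclear-stain viability signal not falling by more than 50%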;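 further: 0% = DMSO wells and 100% = triacsin C control wells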
# iPSC survival up – hiPSC single-cell survival enhancement. ATPlite luminescence; 100% = ROCK inhibitor wells, 0% = DMSO. survival enhancement, % at 20 µM. 360,000 compounds, 0.044% hits; in the data active means survival enhancement above about 18%;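 further: cells exposed to compounds for 16 hours before the ATP read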
# Gli-Sufu block – blocks Gli-Sufu signaling in a luciferase reporter | Sufu-KO-LIGHT fibroblasts, Gli luciferase reporter luminescence | inhibition, % at 5 µM | 340,000 compounds, 0.74% hits | AID 588413;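 active means inhibition above about 55%, limit read from the data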;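 further: 0% = DMSO-treated cells and 100% = wells with medium but no cells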
# 697 NFkB inh – inhibitors of the PMA/ionomycin-induced NF-kB reporter in 697 B cells. 697 B-cell NF-kB luciferase reporter, 16 h. inhibition, % at 4 µM. 330,000 compounds, 0.33% hits. AID 435022; in the data active means inhibition above about 35%
# Hep lipid conf – confirmation of inhibitors of hepatic lipid droplet formation; AID 463183; inhibition, % at 5.2 µM; AML12 mouse hepatocytes, BODIPY lipid droplet imaging; droplets induced with 100 µM oleic acid; shares compounds with Lipid droplet; 870 compounds, 65% hits;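 active means inhibition of lipid droplet metric at least 50%, with more than 300 cells in each of four replicates; inconclusive means wells under 300 cells, flagged as toxic or low count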;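 further: plate controls were DMSO with oleic acid for no effect and 5 µM Triacsin-C for full effect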
# AML12 cytotox – counter-screen for cytotoxicity in AML12 mouse hepatocytes; shares compounds with Lipid droplet; DAPI nuclear morphology cytotoxicity imaging; stronger effect = higher value; cells fed 100 µM oleate overnight; z-score at 5 µM; 870 compounds, 3% hits; AID 463200; in the data active means z-score above about 6.3;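 further: compound exposure lasted overnight at 37 °C before fixation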
# Jurkat NFkB conf – lowers PMA/ionomycin-induced NF-kB signal in Jurkat cells; shares compounds with Jurkat NFkB inh; Jurkat NF-kB luciferase, 16 h; inhibition, % at 4 µM; 2,700 compounds, 27% hits;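 active means inhibition reaching about 45% at 4 µM in either replicate, limit read from the data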;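 further: plate controls were PMA/ionomycin stimulated DMSO wells for no effect and unstimulated DMSO wells for full effect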
# Numbers without * were called inactive; ? = inconclusive; · = not tested or not shown.
SMILES,Lipid droplet,Jurkat NFkB inh,H9c2 TAG inh,iPSC survival up,Gli-Sufu block,697 NFkB inh,others
O=c1c2ccccc2nc(/C=C/c2ccc([N+](=O)[O-])o2)n1-c1ccc(O)cc1,-38.3,91.1*,·,-0.6,74.8*,-221.4,Jurkat NFkB conf=66.8*
CCOP(=O)(Nc1ccc2c(c1)C(=NNC(N)=S)c1ccccc1-2)OCC,·,·,5.3,5.5,-7.4,·,
CN1Cc2cnnn2-c2ccccc2C1C#N (stereo unspecified),·,·,-1.1,39.8*,-18.9,·,
CCOC(=O)C1=C(N)OC2=C(C(=O)CCC2)[C@]12C(=O)N(CC(N)=O)c1ccccc12,-7.0,-0.4,1.5,0.2,4.5,5.1,
COC1CCC(OC2CC(C3(C)CCC4(CC(O)C(C)C(C(C)/C=C(\C)C(=O)C(C)CC(C)C(=O)O)O4)O3)OC3(OC(C4OC(O)(CO)C(C)CC4C)CC3C)C2C)OC1C (stereo unspecified),·,·,97.4*,-4.0,77.0*,·,
Nc1ccc(CCN2CCCC2)cc1,11.0,-4.0,-9.5,1.1,5.2,0.0,
CN1CN=C(N[N+](=O)[O-])N(Cc2ccco2)C1,-8.4,11.4,·,-0.5,-1.5,1.3,
CC1CC(C)CC(C)C(O)C(C#N)=CC=CCC(C2CCCC2C(=O)O)OC(=O)CC(O)C(C)C1 (stereo unspecified),·,·,107.1,-2.6,87.2*,·,
O=C(Nc1ccc(C(F)(F)F)cc1)c1cccn(Cc2ccc3c(c2)OC(F)(F)O3)c1=O,·,54.1*,·,-2.2,4.8,0.2,Jurkat NFkB conf=46.4
COc1ccc(-c2ccc3n2Cc2cnnn2-c2ccccc2-3)cc1,·,·,1.8,0.8,-33.0,·,
c1ccc(-c2cc(-c3ccccc3)[n+](-c3ccccc3)c(-c3ccccc3)c2)cc1,-7.8,9.7,40.4,-0.8,72.9*,-76.9,
COc1ccc(-n2c(C)cc(C(=O)C[N+]34CCN(CC3)CC4)c2C)cc1,-3.8,3.4,-2.7,-0.1,20.6,2.3,
COC(=O)C1=C(c2ccc(OC(F)(F)F)cc2)C[C@@H]2CC[C@H]1N2C(=O)N1CCCC1,·,4.9,-26.4,-1.2,31.1,-27.3,
O=C(Nc1cccc(C(F)(F)F)c1)c1cccn(Cc2ccc3c(c2)OC(F)(F)O3)c1=O,·,1.1,·,1.5,7.2,8.1,
Cc1[nH]c2ccccc2c1C(=O)C(=O)N1CC2CC(C1)c1cccc(=O)n1C2 (stereo unspecified),-12.0,-6.3,-9.5,0.2,-25.5,12.5,
CCN(CC)S(=O)(=O)c1cccc(N=Nc2c(O)n(CC)c(=S)n(CC)c2=O)c1,0.8,-4.5,-3.0,-0.3,-0.5,9.5,
CN(C)S(=O)(=O)c1cccc(C(=O)N2CCC(C(=O)O)(c3ccccc3)CC2)c1,16.7,-0.4,·,0.0,2.3,6.2,
CP(=O)(O)CCCN,·,3.4,·,1.8,-0.6,19.3,
CCC(C)NC(=O)c1c(N)n(CCCOC)c2nc3ccccc3nc12 (stereo unspecified),·,12.2,·,-1.7,8.0,-5.9,
CCC(C)n1c(O)c(C=NCC2CCCO2)c(=O)[nH]c1=S (stereo unspecified),-33.2,-14.1,-6.1,0.2,5.5,4.2,
CN1CCC(N(C)c2nc(-c3ccc([N+](=O)[O-])cc3)nc3ccccc23)CC1,16.9,·,58.7*,-6.8,-11.9,·,
CCOc1ccc(-n2c(O)c(C=Nc3ccc(N4CCOCC4)cc3)c(=O)[nH]c2=O)cc1,·,-12.9,-6.0,1.0,1.3,-14.7,
CC(=O)O[C@@]12CO[C@@H]1C[C@@H](O)[C@@]1(C)C(=O)[C@H](O)C3=C(C)[C@@H](OC(=O)[C@H](O)[C@@H](NC(=O)c4ccccc4)c4ccccc4)C[C@@](O)([C@@H](OC(=O)c4ccccc4)C12)C3(C)C (stereo partly specified),-85.0,64.8*,·,-0.8,-1.9,-26.8,Jurkat NFkB conf=64.9*
CN(C)C(=S)SSC(=S)N(C)C,1.7,·,98.6,-1.9,68.0*,·,
CN(C)c1ccc(-[n+]2c(-c3ccccc3)cc(-c3ccccc3)cc2-c2ccccc2)cc1,-131.5,99.4*,·,0.0,90.0*,-28.2,Jurkat NFkB conf=62.1*
SMILES,Lipid droplet,Jurkat NFkB inh,H9c2 TAG inh,iPSC survival up,Gli-Sufu block,697 NFkB inh,others
Cn1ncnc2c(=O)n(C)c(=O)nc1-2,·,55.1*,·,-5.2,94.1*,14.2,Jurkat NFkB conf=98.9*
Cc1ccccc1-n1c(O)c(/C=C2/C(c3ccccc3)=Nc3ccccc32)c(=O)[nH]c1=O,-14.9,52.9*,28.9,2.3,-22.1,-92.6,Jurkat NFkB conf=35.0
O=C1NCN(c2ccccc2)C12CCN(C(c1cc3ccccc3o1)c1nnnn1-c1ccc3c(c1)OCCO3)CC2 (stereo unspecified),·,·,·,6.5,·,·,
COc1ccc(CC2c3cc(OC)c(OC)cc3CCN2C)cc1OC (stereo unspecified),·,-3.0,·,-4.2,7.5,0.7,
Cc1ccc(-c2cc(-c3ccccc3)cc(-c3ccccc3)[n+]2-c2ccccc2)cc1,·,53.6*,47.8,-2.8,90.0*,-11.5,Jurkat NFkB conf=30.6
COC(=O)C1=C(c2ccccc2)C[C@@H]2CC[C@H]1N2C(=O)N1CCC(O)CC1,·,12.8,-34.0,1.7,-10.1,8.7,
CCC(C)C12CN3CCN(CC(C)(C3)C1O)C2 (stereo unspecified),6.8,9.0,-3.0,-0.7,26.4,7.9,
CC1(C)CN=C(Nc2ccc(F)c(Cl)c2)S1,115.9*,-7.7,3.7,0.6,0.7,7.4,Hep lipid conf=3.1;AML12 cytotox=-0.00921
C/C=C(\C)C(=O)N[C@@H](c1ccccc1)[C@@H](O)C(=O)O[C@H]1C[C@@]2(O)[C@@H](OC(=O)c3ccccc3)C3[C@](C)(C(=O)[C@H](OC(C)=O)C(=C1C)C2(C)C)[C@H](O)C[C@H]1OC[C@@]31OC(C)=O (stereo partly specified),·,72.0*,·,-1.0,-19.1,1.6,Jurkat NFkB conf=72.9*
CC/C=C/CC(=O)N[C@@H](c1ccccc1)[C@@H](O)C(=O)O[C@H]1C[C@@]2(O)[C@@H](OC(=O)c3ccccc3)C3[C@](C)(C(=O)[C@H](OC(C)=O)C(=C1C)C2(C)C)[C@@H](O)C[C@H]1OC[C@@]31OC(C)=O (stereo partly specified),-31.0,65.9*,·,-0.5,-15.1,-14.8,Jurkat NFkB conf=63.0*
CCc1ccc(-n2c(O)c(C(C)=O)c(=O)[nH]c2=O)cc1 (tested in a mixture with another compound),70.4*,-11.2,7.4,-0.3,6.8,-6.7,Hep lipid conf=23.4;AML12 cytotox=-1.32
C[C@H]1CCC/C=C/[C@@H]2C[C@H](O)C[C@H]2[C@@H](O)/C=C/C(=O)O1,·,·,131.2,-5.5,85.5*,·,
COc1ccc(/C=C/C(=O)c2c(O)n(CCC3=CCCCC3)c(=O)[nH]c2=O)cc1OC,2.7,-10.3,-2.5,1.7,10.8,3.6,
COc1cc2c3cc1Oc1c(OC)c(OC)cc4c1[C@H](Cc1ccc(cc1)Oc1cc(ccc1O)C[C@H]3N(C)CC2)N(C)CC4,·,14.2,35.0,-3.8,17.6,-3.4,
O=C1NC2C(O)C(O)C(O)C(O)C2c2cc3c(c(O)c21)OCO3 (stereo unspecified),·,·,100.4,-4.2,71.9*,·,
CN1C2CCC1/C(=C/c1ccccn1)C(=O)/C2=C\c1ccccn1,?,·,·,34.5*,47.8,·,
